Results on three compounds are retold here after PMC4180501 (Biochimica et biophysica acta, 2012).

Residue numbers refer to the chain shown, from its start. Read-outs that look alike come from different tables or passages of the source.

The target of assay [1] is T1, GK- W257 (W99R/W167F) (Homo sapiens, UniProt P35557, W167F/W99R).
T1 sequence (P35557 1-465 W99R/W167F): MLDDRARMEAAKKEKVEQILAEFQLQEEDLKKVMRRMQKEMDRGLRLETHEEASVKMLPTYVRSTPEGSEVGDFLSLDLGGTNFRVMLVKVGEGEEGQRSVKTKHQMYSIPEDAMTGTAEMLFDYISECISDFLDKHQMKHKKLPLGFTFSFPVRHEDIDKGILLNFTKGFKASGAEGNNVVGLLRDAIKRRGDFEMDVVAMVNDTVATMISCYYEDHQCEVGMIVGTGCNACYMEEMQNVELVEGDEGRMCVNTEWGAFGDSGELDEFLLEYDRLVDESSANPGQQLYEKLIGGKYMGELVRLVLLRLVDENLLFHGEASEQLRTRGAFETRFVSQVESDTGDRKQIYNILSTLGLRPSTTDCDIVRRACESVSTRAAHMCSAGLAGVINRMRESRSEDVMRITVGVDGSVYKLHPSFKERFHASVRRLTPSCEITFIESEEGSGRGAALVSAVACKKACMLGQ
Kind of assay: NADP+-coupled spectrophotometric kinetic assay. Format: biochemical. The settings on record: read-out: ATP KM; W-257; no GKA; 30% glycerol.

In assay [2] the target is T2, GK-W99 (W167F/W257F) (Homo sapiens, UniProt P35557, W167F/W257F).
T2 sequence (P35557 1-465 W167F/W257F): T1 sequence (P35557 1-465 W99R/W167F) with R99W, W257F
Kind of assay: NADP+-coupled spectrophotometric kinetic assay. Format: biochemical. The settings on record: read-out: ATP KM; W-99; no GKA; 30% glycerol. Put shortly:
(§1)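 Recombinant human β-cell glucokinase single-Trp variant, expressed in E. coli as a GST fusion and sequence-verified. Catalytic parameters came from an NADP+-coupled spectrophotometric assay run with or without 30% glycerol. Hill coefficient and glucose S0.5 were obtained by fitting v/Vmax = [glucose]^H/(K′+[glucose]^H), with […].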

The target in assay [3] is T3, GK-WT (Homo sapiens, UniProt P35557).
T3 sequence (P35557 1-465): T1 sequence (P35557 1-465 W99R/W167F) with R99W, F167W
Briefly: NADP+-coupled spectrophotometric kinetic assay. The assay is classed as biochemical.

Assay [4] has as its target T3, GK-WT. As to conditions: read-out: ATP KM, no GKA, no glycerol, ref [19]; cited from earlier work.
Assay [5] addresses T1, GK- W257 (W99R/W167F). As to conditions: read-out: ATP KM; W-257; no GKA; no glycerol; ref [19]; cited from earlier work.
Assay [6] deals with T2, GK-W99 (W167F/W257F). The settings on record: read-out: ATP KM; W-99; no GKA; no glycerol; ref [19]; cited from earlier work.
For assay [7], the target named is T4, GK-W167 (W99R/W257F) (Homo sapiens, UniProt P35557, W257F/W99R).
T4 sequence (P35557 1-465 W99R/W257F): T1 sequence (P35557 1-465 W99R/W167F) with F167W, W257F
As to conditions: read-out: ATP KM; W-167; no GKA; no glycerol; ref [19]; cited from earlier work.

Assay [8] concerns the target T4, GK-W167 (W99R/W257F). Kind of assay: NADP+-coupled spectrophotometric kinetic assay. The settings on record: read-out: ATP KM; W-167; no GKA; 30% glycerol. The assay is classed as biochemical. Put shortly:
as §1

Assay [9] concerns the target T3, GK-WT. Briefly: Urea unfolding/refolding of GK by tryptophan fluorescence. Put shortly: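 GK-WT unfolding was followed by urea titration in 20 mM PO4, 50 mM KCl, 1 mM EDTA, 1 mM DTT, pH 7.3, 20 °C, ± 20% glycerol, ± 300 mM glucose. I320/I360 was read at 295 nm excitation, and ΔGu(H2O) came from a two-state fit. Reversibility was tested after 30 min in 4 or 8 M urea, then dialysis, by restoration of the spectrum and glucose response.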

Assay [10] has as its target T3, GK-WT. Kind of assay: Temperature dependent tryptophan fluorescence. As to conditions: glycerol present, absence of glucose. The method, boiled down:
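Tryptophan emission spectra of about 3 µM GK in 5 mM K-phosphate, pH 7.3, 100 mM KCl were recorded from 10 to 65 °C in a thermostatted, thermocouple-monitored cell. […] Line 7 also used ± 20% glycerol. Denaturation was followed as the I320/I360 ratio and its temperature derivative.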

Assay [11] deals with T3, GK-WT. Briefly: DSC thermal denaturation. Put shortly: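 Wild-type recombinant human GK was run by DSC at 0.3 mg/ml (6 µM) in 5 mM phosphate, 100 mM KCl, pH 7.3, in buffer or 20% glycerol, with glucose up to 300 mM. The scan was 0.25 degree/min against a protein-free reference. Tm was plotted against glucose and fit to a hyperbola for EC50. Unfolding rate constant used k=vCp/(Qt−Q) to derive activation energy.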

In the case of `Nc1ncnc2c1ncn2[C@@H]1O[C@H](COP(=O)(O)OP(=O)(O)OP(=O)(O)O)[C@@H](O)[C@H]1O` [ATP], the Km on GK- W257 (W99R/W167F) [1] was 710 µM; on GK-W99 (W167F/W257F) [2], 710 µM; at GK-WT [3] (read-out: ATP KM, GK-WT, no GKA, 30% glycerol), 230 µM; on GK-WT [4] it was 460 µM; on GK- W257 (W99R/W167F) [5], 3350 µM; at GK-W99 (W167F/W257F) [6] it was 1630 µM. The Km at GK-W167 (W99R/W257F) [7] is 780 µM; at GK-W167 (W99R/W257F) [8], 300 µM.
Consider `OCC(O)CO` [glycerol], for which the “Q10 of the GK reaction” value at GK-WT [3] (presence of glycerol) worked out at 1.47. In addition, at GK-WT [9] (GK-WT in 20% glycerol, 20°C, pH 7.3), the “ΔGu(H2O) of urea denaturation” value was determined as 1.84 kcal/mol. Besides, the TmF on GK-WT [10] is 48 °C. The ΔH thermal denaturation at GK-WT [11] (GK-WT in 20% glycerol, no D-glucose) was 126 kcal/mol. For the same compound, the Tm at GK-WT [11] (GK-WT in 20% glycerol, no D-glucose, DSC) turned out to be 51.3 °C. Further, the Ea thermal denaturation on GK-WT [11] (GK-WT, 20% glycerol, 0 mM D-glucose) turned out to be 131.5 kcal/mol.
In the case of `NC(N)=O` [urea], on GK-WT [9] (4 or 8 M urea, TF studies, urea removed by dialysis), the “reversibility of GK unfolding” value is listed as “fully reversible”.
